From ChEMBL document CHEMBL4725413, “Quinoline-Pyrazole Scaffold as a Novel Ligand of Galectin-3 and Suppressor of TREM2 Signaling” (ACS Med Chem Lett, 2020) come the findings set out here.

For assay [1], the species on record is Homo sapiens. Description: Inhibition of recombinant human galectin-3/recombinant human TREM2 interaction assessed as reduction in TR-FRET signal at 10 uM incubated for 3 hrs by TR-FRET assay relative to control. The gist of the method:
(§1)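 TR-FRET using Eu cryptate-labelled galectin-3 (donor) and Alexa Fluor 647-labelled TREM2 (acceptor). Disruption of binding lowers the TR-FRET ratio. Single-point screening was at 10 μM, with hits defined as >5 SD below the mean signal. Dose-response runs gave IC50.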
For orientation: In TR-FRET formats the signal depends on donor and acceptor labels being close together.

Assay [2] in a line: Inhibition of recombinant human galectin-3/recombinant human TREM2 interaction assessed as reduction in TR-FRET signal incubated for 3 hrs by TR-FRET assay. The gist of the method: as §1
The target in assay [3] is T1, Galectin-3 (Homo sapiens, UniProt P17931). Description: Binding affinity to recombinant human galectin 3 assessed as dissociation constant by fluorescent anisotropy assay. An outline of the steps:
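Fluorescence anisotropy. Increasing galectin concentrations were titrated against a fixed concentration of small molecule until anisotropy reached a maximum (saturation), and Kd was derived from this.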

Assay [4] concerns the target Galectin-1 (Homo sapiens, UniProt P09382). Description: Binding affinity to recombinant human galectin 1 assessed as dissociation constant by fluorescent anisotropy assay.
Assay [5] has as its target T1, Galectin-3. Description: Binding affinity to recombinant human galectin 3 assessed as dissociation constant by SPR assay. The gist of the method:
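SPR with galectin-3 for Kd estimation. TREM2 was also run by SPR as a counter-target.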
(In SPR one partner is held on a chip, and binding of the other changes the refractive index at the surface.)

The test system of assay [6] is BV-2. Description: Antiinflammatory activity in mouse BV-2 cells assessed as reduction in Abeta-induced TNFalpha release incubated for 12 hrs by ELISA. Conditions: dose microM 2.5-10, time 12.0 hrs. The format is functional, cell-based. The gist of the method:
(§2)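 BV2 microglia co-treated with Aβ fibrils (10 μM) for 12 h, with or without a range of test-compound concentrations. TNFα, IL12 and IL8 were quantified in culture medium. Values are relative to untreated control. Mean ± SD, n = 3.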
On the technique in general: In an ELISA, binding on a coated surface is turned into a signal by an enzyme label.

Assay [7] relates to BV-2. The assay can be described thus: Antiinflammatory activity in mouse BV-2 cells assessed as reduction in Abeta-induced IL-12 release incubated for 12 hrs by ELISA. The format is functional, cell-based. To be noted: dose microM 2.5-10, time 12.0 hrs. An outline of the steps: as §2
Assay [8] concerns BV-2. Description: Antiinflammatory activity in mouse BV-2 cells assessed as reduction in Abeta-induced IL-8 release incubated for 12 hrs by ELISA. It counts as functional, cell-based. To be noted: dose microM 2.5-10, time 12.0 hrs. The gist of the method:
as §2

Assay [9] deals with BV-2. Description: Antiinflammatory activity in mouse BV-2 cells assessed as reduction in Abeta-induced TNFalpha release at 10 uM incubated for 12 hrs by ELISA relative to control. It counts as functional. The gist of the method: as §2
The test system of assay [10] is BV-2. Description: Antiinflammatory activity in mouse BV-2 cells assessed as reduction in Abeta-induced IL-12 release at 10 uM incubated for 12 hrs by ELISA relative to control. The format is functional. An outline of the steps: as §2
For assay [11], the target named is T1, Galectin-3. The assay can be described thus: Inhibition of galectin 3 in mouse BWZ cells transfected with TREM2 and DAP12 assessed as reduction in lacZ activity incubated for 24 hrs by lacZ reporter gene based beta-galactosidase assay. It counts as cell-based. To be noted: dose microM 2.5-10, time 24.0 hrs. An outline of the steps:
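TREM2-DAP12 reporter assay in BWZ thymoma cells transfected with TREM2 and DAP12. Galectin-3 (5 μM) was the stimulant, co-incubated with a range of compound concentrations. NFAT-driven LacZ β-galactosidase activity was the read-out. Controls were unstimulated cells and galectin-stimulated cells without compound, plus untransfected BWZ cells. Mean ± SD, n = 3.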

T1 sequence (P17931 whole entry): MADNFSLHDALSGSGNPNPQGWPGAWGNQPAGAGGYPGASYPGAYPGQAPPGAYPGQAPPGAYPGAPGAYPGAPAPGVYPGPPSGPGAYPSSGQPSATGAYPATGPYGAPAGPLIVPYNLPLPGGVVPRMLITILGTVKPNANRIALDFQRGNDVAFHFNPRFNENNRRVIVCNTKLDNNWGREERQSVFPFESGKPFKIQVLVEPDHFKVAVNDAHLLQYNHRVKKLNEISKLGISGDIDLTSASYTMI
Chain of Galectin-1 (P09382 whole entry): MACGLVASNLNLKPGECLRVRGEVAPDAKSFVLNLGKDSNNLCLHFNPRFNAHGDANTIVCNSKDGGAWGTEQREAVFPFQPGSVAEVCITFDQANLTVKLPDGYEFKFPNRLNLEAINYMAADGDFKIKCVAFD

As usually defined, the inhibition is the change of the read-out against control, counted positive when it falls. In general, IC50 refers to the point on the concentration scale where inhibition reaches its midpoint. As usually defined, the Kd is the free concentration of one partner at which half of the binding sites on the other are occupied at equilibrium, for simple one-to-one binding. As to `Cn1cc(-c2ccncc2)c(-c2ccc(OCc3ccc4ccccc4n3)cc2)n1` [MARDEPODECT], the inhibition in assay [1] is more than 95%; in [6] it was “Dose-dependent effect”; in assay [7], “Dose-dependent effect”; in [8] it was “Dose-dependent effect”; in assay [11], “Dose-dependent effect”. Further, the IC50 in assay [2] came to 91 nM. Moreover, the Kd in assay [3] was 150 nM; in assay [4] it was more than 500000 nM; in assay [5], 290 nM. Moreover, the inhibition at 10 µM in assay [9] is 50%; in assay [10], 40%.
